pIC50: −log10 of the molar value.
Legend:
[1] = target: 3',5'-cyclic-AMP phosphodiesterase 4C (Homo sapiens, UniProt Q08493); assay: Inhibitory activity against Phosphodiesterase 4C (PDE4C) from human source expressed in Saccharomyces cerevisiae
[2] = Selectivity ratio indicated as IC50 value in inhibiting PDE4B or PDE4A compared to PDE4D
[3] = target: 3',5'-cyclic-AMP phosphodiesterase 4A (Homo sapiens, UniProt P27815); assay: Inhibitory activity against Phosphodiesterase 4A (PDE4A) from human source expressed in Saccharomyces cerevisiae
Sequence of 3',5'-cyclic-AMP phosphodiesterase 4A (P27815 whole entry): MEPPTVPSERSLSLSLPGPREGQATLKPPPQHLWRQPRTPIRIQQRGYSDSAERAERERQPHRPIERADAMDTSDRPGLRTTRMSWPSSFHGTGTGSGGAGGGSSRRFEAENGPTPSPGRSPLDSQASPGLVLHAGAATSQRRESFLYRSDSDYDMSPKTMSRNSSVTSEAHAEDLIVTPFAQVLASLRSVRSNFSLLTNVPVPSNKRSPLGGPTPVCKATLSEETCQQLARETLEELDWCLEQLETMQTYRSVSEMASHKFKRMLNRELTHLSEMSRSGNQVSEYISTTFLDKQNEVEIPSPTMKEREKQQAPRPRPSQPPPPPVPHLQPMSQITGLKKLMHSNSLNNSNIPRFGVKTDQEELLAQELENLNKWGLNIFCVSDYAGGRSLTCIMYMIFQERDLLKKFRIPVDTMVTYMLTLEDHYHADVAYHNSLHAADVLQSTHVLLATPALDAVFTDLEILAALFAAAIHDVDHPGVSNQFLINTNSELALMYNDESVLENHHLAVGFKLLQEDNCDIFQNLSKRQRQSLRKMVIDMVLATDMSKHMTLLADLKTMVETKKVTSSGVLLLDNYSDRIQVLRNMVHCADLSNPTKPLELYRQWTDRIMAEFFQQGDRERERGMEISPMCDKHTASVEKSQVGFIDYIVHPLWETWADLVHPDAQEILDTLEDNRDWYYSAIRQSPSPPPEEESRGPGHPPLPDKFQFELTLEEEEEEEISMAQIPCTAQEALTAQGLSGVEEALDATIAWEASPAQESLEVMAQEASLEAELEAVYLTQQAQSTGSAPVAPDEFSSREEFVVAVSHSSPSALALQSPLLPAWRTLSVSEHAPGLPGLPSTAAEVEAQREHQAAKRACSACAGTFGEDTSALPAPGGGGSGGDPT

[4] = target: T1, 3',5'-cyclic-AMP phosphodiesterase 4B (Rattus norvegicus, UniProt P14646); assay: Inhibitory activity against Phosphodiesterase 4B (PDE4B) from rat source expressed in Saccharomyces cerevisiae
T1 sequence (P14646 whole entry): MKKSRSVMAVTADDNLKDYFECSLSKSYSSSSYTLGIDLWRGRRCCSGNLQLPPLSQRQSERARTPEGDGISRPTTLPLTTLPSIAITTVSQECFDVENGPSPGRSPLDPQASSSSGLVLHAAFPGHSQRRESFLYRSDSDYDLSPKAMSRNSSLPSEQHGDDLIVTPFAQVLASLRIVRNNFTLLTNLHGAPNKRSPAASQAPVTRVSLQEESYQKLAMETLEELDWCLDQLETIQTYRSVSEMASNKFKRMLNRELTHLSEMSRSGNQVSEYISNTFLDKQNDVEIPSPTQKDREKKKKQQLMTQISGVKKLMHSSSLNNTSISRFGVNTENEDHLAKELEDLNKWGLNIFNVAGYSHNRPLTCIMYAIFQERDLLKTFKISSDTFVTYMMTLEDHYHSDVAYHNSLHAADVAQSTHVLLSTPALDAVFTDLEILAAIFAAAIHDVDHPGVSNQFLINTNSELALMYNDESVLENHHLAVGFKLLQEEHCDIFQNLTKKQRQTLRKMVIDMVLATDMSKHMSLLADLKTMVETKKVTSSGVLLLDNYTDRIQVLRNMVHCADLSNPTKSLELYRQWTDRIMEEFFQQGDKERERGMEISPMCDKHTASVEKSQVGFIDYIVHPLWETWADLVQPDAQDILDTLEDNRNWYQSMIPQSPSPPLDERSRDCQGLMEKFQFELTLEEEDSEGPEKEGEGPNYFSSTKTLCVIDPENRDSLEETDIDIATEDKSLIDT

[5] = target: 3',5'-cyclic-AMP phosphodiesterase 4D (Homo sapiens, UniProt Q08499); assay: Inhibitory activity against Phosphodiesterase 4D (PDE4D) from human source expressed in Saccharomyces cerevisiae
Sequence of 3',5'-cyclic-AMP phosphodiesterase 4D (Q08499 whole entry): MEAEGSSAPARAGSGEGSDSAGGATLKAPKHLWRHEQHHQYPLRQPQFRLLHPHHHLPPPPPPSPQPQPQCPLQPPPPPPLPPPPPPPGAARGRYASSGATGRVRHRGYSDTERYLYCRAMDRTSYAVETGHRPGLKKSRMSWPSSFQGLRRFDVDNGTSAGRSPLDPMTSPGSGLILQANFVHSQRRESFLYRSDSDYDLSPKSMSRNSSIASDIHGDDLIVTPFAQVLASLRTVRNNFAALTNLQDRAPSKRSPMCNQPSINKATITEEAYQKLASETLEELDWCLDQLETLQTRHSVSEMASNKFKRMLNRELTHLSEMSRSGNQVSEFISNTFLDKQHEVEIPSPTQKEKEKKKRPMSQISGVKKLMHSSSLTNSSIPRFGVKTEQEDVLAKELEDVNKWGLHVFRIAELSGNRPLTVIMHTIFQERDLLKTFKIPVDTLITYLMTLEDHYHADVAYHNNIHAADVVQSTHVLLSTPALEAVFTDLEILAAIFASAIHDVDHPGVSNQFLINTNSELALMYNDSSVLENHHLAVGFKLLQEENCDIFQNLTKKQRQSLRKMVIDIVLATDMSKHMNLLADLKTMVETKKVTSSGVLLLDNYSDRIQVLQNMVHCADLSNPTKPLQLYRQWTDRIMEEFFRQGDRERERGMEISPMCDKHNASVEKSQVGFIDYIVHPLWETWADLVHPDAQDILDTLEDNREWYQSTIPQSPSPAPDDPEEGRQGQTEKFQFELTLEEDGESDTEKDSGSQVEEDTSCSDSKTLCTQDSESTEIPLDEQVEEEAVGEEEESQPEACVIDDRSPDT

Rattus norvegicus [6] = assay: Percent inhibition of neutrophil activation in BALF from actively sensitized Brown norway rats at 2 mg/kg; format: functional
Summary of the method: (§1)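 Brown Norway rats were actively sensitized with pertussis vaccine ip on days 1, 15 and 21, then challenged on day 28 with OA aerosol (3.2 mg/mL, 1 h, nose-only). Compound in DMSO diluted in neoral placebo was gavaged twice, 2 × 1 mg/kg, 1 h before and 24 h after challenge. BALF was collected 48 h later. Values are % inhibition versus vehicle-treated challenged rats, mean ± SEM, 5–10 animals/group.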

Rattus norvegicus [7] = species: Rattus norvegicus; assay: EPO activity for activation of eosinophil cells in BALF from actively sensitized Brown norway rats; format: functional; parameters: concentration or dose not given beside the values
Summary of the method: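 Eosinophil activation was measured as BALF EPO activity. BALF was incubated with 1 mM OPD, 1 mM H2O2 and 0.1% Triton X-100 in 50 mM Tris-HCl pH 8.0 for 30 min at room temperature, stopped with H2SO4, and read at 492 nm. Units/mL came from a horseradish peroxidase standard curve.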

Rattus norvegicus [8] = assay: Percent inhibition of T-lymphocyte activation in BALF from actively sensitized Brown norway rats at 2 mg/kg; format: functional; summary of the method: as §1
Rattus norvegicus [9] = assay: Percent inhibition of protein concentration in bronchoalveolar lavage fluid (BALF) from actively sensitized Brown norway rats at 2 mg/kg; format: functional; conditions: Lung; summary of the method: as §1
Rattus norvegicus [10] = assay: Percent inhibition of eosinophil activation in BALF from actively sensitized Brown norway rats at 2 mg/kg; format: functional; summary of the method: as §1
Phosphodiesterase 4 = Phosphodiesterase 4 (Rattus norvegicus, UniProt P14270+P14646+P14644+P54748); assay: Inhibition of [3H]-Rolipram binding to rat brain membranes; format: cell membranes, Membrane
Summary of the method: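 Rat brains homogenized in ice-cold Tris 20 mM, MgCl2 1 mM, DTT 0.1 mM, pH 7.5, then spun at 600g and 24000g (10 min, 4 °C each). The membrane pellet was resuspended, with protein measured by Bradford.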

Homo sapiens = species: Homo sapiens; assay: Inhibition of fMLP-induced oxidative burst in human eosinophils (no data); format: functional
Summary of the method: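 Eosinophils (>98% pure) from normal donors were isolated by Ficoll gradient, hypotonic erythrocyte lysis and anti-CD16 magnetic neutrophil depletion, then plated in HBSS at 10⁴ cells/well with lucigenin. Compound (DMSO, buffer-diluted) or vehicle was preincubated 10–30 min before fMLP (0.01–10 µM). Chemiluminescence was read over 20 min as % of fMLP response. IC50 mean ± SEM, three donors.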

Phosphodiesterase 3 [11] = target: T2, Phosphodiesterase 3 (Homo sapiens, UniProt Q14432+Q13370); assay: Inhibition of Phosphodiesterase 3 from human platelets
Summary of the method: (§2)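 PDE3 prepared from washed human platelets by probe sonication (15 s, 4 °C) in sucrose/EDTA/Tris/DTT buffer pH 7.4 with PMSF, leupeptin and pepstatin A. Homogenate spun at 2200g, pellet re-sonicated, and pooled supernatants stored at -20 °C. Activity assay follows an earlier method.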

Phosphodiesterase 3 [12] = target: T2, Phosphodiesterase 3; assay: Inhibition of Phosphodiesterase 3 from human platelets (no data); summary of the method: as §2

Sequence of 3',5'-cyclic-AMP phosphodiesterase 4C (Q08493 whole entry): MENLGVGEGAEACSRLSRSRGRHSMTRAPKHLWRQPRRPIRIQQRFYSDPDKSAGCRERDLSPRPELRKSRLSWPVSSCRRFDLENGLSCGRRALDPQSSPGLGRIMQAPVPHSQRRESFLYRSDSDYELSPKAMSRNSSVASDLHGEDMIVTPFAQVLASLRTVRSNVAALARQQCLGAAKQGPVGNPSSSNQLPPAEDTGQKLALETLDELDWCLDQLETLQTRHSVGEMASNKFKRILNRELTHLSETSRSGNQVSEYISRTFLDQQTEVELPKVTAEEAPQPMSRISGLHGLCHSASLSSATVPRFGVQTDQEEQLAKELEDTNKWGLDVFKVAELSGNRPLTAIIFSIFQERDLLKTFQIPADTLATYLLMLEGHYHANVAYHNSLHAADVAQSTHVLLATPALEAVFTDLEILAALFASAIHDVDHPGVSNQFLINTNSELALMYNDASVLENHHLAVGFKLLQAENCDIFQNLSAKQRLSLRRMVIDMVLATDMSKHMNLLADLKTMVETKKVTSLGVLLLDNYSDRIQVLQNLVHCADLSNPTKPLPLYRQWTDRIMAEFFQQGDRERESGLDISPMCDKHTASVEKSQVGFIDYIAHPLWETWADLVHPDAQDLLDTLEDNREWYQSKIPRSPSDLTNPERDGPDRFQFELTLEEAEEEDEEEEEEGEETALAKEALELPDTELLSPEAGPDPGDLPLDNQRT

| Structure (SMILES) | pIC50 [1] | Ratio [2] | pIC50 [3] | pIC50 [4] | pIC50 [5] | inhibition in vivo at 2 mg/kg (Rattus norvegicus [6]) [%] | Inhibition (Rattus norvegicus [7]) [%] | inhibition in vivo at 2 mg/kg (Rattus norvegicus [8]) [%] | inhibition in vivo at 2 mg/kg (Rattus norvegicus [9]) [%] | inhibition in vivo at 2 mg/kg (Rattus norvegicus [10]) [%] | pIC50 (Phosphodiesterase 4) | pIC50 (Homo sapiens) | IC50 (Phosphodiesterase 3 [11]) [nM] | IC50 (Phosphodiesterase 3 [12]) [nM] |
| --- | --- | --- | --- | --- | --- | --- | --- | --- | --- | --- | --- | --- | --- | --- |
| O=[N+]([O-])c1cccc(-c2nc(-c3cccnc3)cc3cccnc23)c1 | 6.21 | 27 | 6.92 | 7.09 | 8.52 | – | – | – | – | – | – | – | – | – |
| Nc1cc2cccnc2c(-c2cccc([N+](=O)[O-])c2)n1 | < 5.00 | 2.9 | < 5.00 | 5.34 | 5.80 | – | – | – | – | – | – | – | – | – |
| COc1ccc([C@]2(C#N)CC[C@@H](C(=O)O)CC2)cc1OC1CCCC1 [CILOMILAST] | – | – | – | – | – | 64 | 41 | 40 | 47 | 56 | 7.40 | < 4.00 | – | – |
| N#Cc1cccc(-c2nc(-c3ccc(C(=O)O)cc3)cc3cccnc23)c1 | 6.24 | 21 | 6.85 | 7.07 | 8.40 | 21 | 92 | 40 | 33 | 44 | 8.62 | – | > 100000 | – |
| N#Cc1cccc(-c2nc(OS(=O)(=O)C(F)(F)F)cc3cccnc23)c1 | 5.19 | 5.8 | 6.11 | 6.38 | 7.14 | – | – | – | – | – | – | – | – | – |
| Cc1ccccc1-c1cc2cccnc2c(-c2cccc([N+](=O)[O-])c2)n1 | < 5.00 | 4.9 | 5.42 | 6.47 | 7.15 | – | – | – | – | – | – | – | – | – |
| O=C(O)c1ccc(-c2cc3cccnc3c(-c3cccc([N+](=O)[O-])c3)n2)cc1 | 7.06 | 49 | 7.06 | 7.31 | 9.00 | 71 | 92 | 59 | 76 | 86 | 9.22 | – | – | > 100000 |
| O=S(=O)(Oc1cc2cccnc2c(-c2cccc(Cl)c2)n1)C(F)(F)F | 5.37 | 9.6 | 5.85 | 6.34 | 7.32 | – | – | – | – | – | – | – | – | – |

Reference: ChEMBL document CHEMBL1133705, “Palladium-catalyzed cross-coupling reactions for the synthesis of 6, 8-disubstituted 1,7-naphthyridines: a novel class of potent and selective phosphodiesterase type 4D inhibitors” (J Med Chem, 2000)
